Source: ChEMBL document CHEMBL1134702, “Arylalkylidene rhodanine with bulky and hydrophobic functional group as selective HCV NS3 protease inhibitor” (Bioorg Med Chem Lett, 2001)

Key:
Plasminogen = Plasminogen (Homo sapiens, UniProt P00747); experiment: Inhibitory activity against plasmin
Procedure, shortened: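 Fluorogenic casein-substrate protease kit assay using 0.002U plasmin per reaction at 30 °C, stopped within the linear phase of the reaction; IC50 determined.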

NS3 = NS3 (Hepatitis C virus, UniProt A3EZJ3); experiment: Inhibitory activity against hepatitis C virus (HCV) NS3 protease; parameters: species or system Hepacivirus hominis
Procedure, shortened: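 His-tagged HCV NS3 fusion expressed in BL21(DE3) E. coli, purified, quantified by densitometry against BSA. Reaction started with GST-bead 5A5B substrate (3 µg); 37 °C, 15 min or <40% conversion. Cleavage read by SDS-PAGE, Coomassie, densitometry; IC50 determined.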

Chain of Plasminogen (P00747 97-580 limits assumed): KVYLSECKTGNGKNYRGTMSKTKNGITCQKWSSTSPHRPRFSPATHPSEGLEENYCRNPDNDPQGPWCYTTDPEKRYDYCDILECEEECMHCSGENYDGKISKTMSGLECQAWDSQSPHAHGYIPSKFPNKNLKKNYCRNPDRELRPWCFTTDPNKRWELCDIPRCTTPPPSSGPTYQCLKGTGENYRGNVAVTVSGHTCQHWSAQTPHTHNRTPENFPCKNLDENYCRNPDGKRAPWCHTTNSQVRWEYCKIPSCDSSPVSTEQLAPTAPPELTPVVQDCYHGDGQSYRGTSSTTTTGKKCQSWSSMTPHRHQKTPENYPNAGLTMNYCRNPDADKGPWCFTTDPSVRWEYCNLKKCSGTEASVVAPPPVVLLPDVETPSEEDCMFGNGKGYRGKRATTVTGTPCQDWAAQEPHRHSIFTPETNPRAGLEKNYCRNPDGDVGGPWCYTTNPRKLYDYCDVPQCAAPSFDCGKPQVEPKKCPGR
Chain of Plasminogen (P00747 581-810 limits assumed): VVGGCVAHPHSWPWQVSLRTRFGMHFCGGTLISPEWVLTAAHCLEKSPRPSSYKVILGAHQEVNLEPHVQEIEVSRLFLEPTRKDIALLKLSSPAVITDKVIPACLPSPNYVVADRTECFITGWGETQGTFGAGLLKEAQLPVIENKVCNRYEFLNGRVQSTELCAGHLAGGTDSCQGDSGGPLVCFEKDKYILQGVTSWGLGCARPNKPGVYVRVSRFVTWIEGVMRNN
Chain of NS3 (A3EZJ3 whole entry, the tested form may be a part): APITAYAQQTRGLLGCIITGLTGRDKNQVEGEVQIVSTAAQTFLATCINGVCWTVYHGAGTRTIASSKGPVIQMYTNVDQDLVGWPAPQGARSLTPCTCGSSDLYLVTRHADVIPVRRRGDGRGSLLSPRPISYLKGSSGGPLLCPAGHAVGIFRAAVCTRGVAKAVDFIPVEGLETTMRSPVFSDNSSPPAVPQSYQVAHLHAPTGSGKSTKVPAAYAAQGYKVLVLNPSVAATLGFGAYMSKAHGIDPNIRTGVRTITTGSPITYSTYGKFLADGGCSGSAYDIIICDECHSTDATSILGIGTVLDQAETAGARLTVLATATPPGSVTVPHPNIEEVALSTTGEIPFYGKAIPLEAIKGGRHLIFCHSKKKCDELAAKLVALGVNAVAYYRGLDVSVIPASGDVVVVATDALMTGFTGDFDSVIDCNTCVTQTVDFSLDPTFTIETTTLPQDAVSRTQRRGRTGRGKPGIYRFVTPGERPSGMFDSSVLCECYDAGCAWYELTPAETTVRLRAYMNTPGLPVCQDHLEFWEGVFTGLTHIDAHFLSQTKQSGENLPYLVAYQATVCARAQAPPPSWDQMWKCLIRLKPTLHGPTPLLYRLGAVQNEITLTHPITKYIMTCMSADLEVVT

SMILES	IC50 (Plasminogen) [µM]	IC50 (NS3) [µM]
COC(=O)CN1C(=O)/C(=C/c2cc3c(cc2[N+](=O)[O-])OCO3)SC1=S	< 1	71
CCOC(=O)CN1C(=O)/C(=C(\C)c2cccc(OC(=O)N[C@@H](CC(C)C)C(=O)N(CCN(Cc3ccc(C(=O)OC)cc3)Cc3ccc(C(=O)OC)cc3)Cc3ccc(Cl)cc3)c2)SC1=S	20	16
O=C(O)CN1C(=O)/C(=C/c2cc([N+](=O)[O-])ccc2F)SC1=S	13	64
C/C(=C1/SC(=S)N(CC(=O)O)C1=O)c1ccc(-c2ccccc2)cc1	7	20
C=CCN1C(=O)/C(=C/c2cc3c(cc2[N+](=O)[O-])OCO3)SC1=S	< 1	40
CCOC(=O)CN1C(=O)/C(=C(\C)c2cccc(NS(=O)(=O)c3ccc(-c4ccc(S(=O)(=O)NCCNC(=O)OC(C)(C)C)cc4)cc3)c2)SC1=S	20	15
